Reference: ChEMBL document CHEMBL1153954, “Promiscuous aggregate-based inhibitors promote enzyme unfolding” (J Med Chem, 2009)
The source made the active and inactive calls. The rule behind the calls is not given here.

Target: AmpC (Escherichia coli) (UniProt Q83TT7)
Assay: Inhibition of Escherichia coli AmpC assessed as induction of protein unfolding measured by trypsin mediated degradation of compound-AmpC enzyme complex at 250 uM after 15 mins by gel electrophoresis
Summary of the method: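 AmpC β-lactamase (0.5 μM) in 50 mM KPi, pH 7.0, with or without aggregator at 250 μM (1% DMSO final). Trypsin (0.01 or 0.025 mg/mL) added after 5 min. Digestion ran at room temperature for 0 min to 4 h. Samples were boiled 2 min in DTT-containing loading buffer, run on SDS-PAGE, and the β-lactamase band was scored against compound-free enzyme.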

AmpC (Escherichia coli), sequence (Q83TT7 as listed by the source): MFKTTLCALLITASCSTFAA

Activity	SMILES
Active	Nc1c(/N=N/c2ccc(-c3ccc(/N=N/c4cc(S(=O)(=O)O)c5ccccc5c4N)cc3)cc2)cc(S(=O)(=O)O)c2ccccc12
Active	COC(=O)C1=C(C)NC(C)=C(C(=O)OCCN(C)Cc2ccccc2)C1c1cccc([N+](=O)[O-])c1 (configuration not stated)
